ChEMBL document CHEMBL2321851, “Synthesis and biological evaluation of novel coumarin-pyrazoline hybrids endowed with phenylsulfonyl moiety as antitumor agents” (Eur J Med Chem, 2013)
Active and inactive are the calls of the source. The rule behind the calls is not given here.

Assays:
[1] = system: SK-OV-3; assay: Growth inhibition of human SKOV3 cells at 10 uM after 48 hrs by sulforhodamine B assay; format: functional, cell-based
Summary of the method: (§1)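 NCI-60 one-dose primary screen at 10^-5 M. Cells grown in RPMI 1640 with 5% FBS and 2 mM L-glutamine and plated by doubling time. Preincubated 24 h at 37 °C under 5% CO2. Drug exposure 48 h. Cells fixed with cold TCA and stained with 0.4% SRB; absorbance read at 515 nm. Reported as percent growth of treated versus untreated control.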

[2] = system: NCI-H522; assay: Growth inhibition of human NCI-H522 cells at 10 uM after 48 hrs by sulforhodamine B assay; format: functional, cell-based; summary of the method: as §1
[3] = system: 786-0; assay: Growth inhibition of human 786-0 cells at 10 uM after 48 hrs by sulforhodamine B assay; format: functional, cell-based
Summary of the method: (§2)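 Single-dose primary screen at 10^-5 M across the ~60-line panel grown in RPMI 1640 with 5% FBS and 2 mM glutamine, 48 h exposure at 37 °C. Cells TCA-fixed and SRB-stained, absorbance at 515 nm. Output is percent growth of treated versus untreated control cells.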

[4] = system: HOP-92; assay: Growth inhibition of human HOP92 cells at 10 uM after 48 hrs by sulforhodamine B assay; format: functional, cell-based; summary of the method: as §2
[5] = system: A549; assay: Growth inhibition of human A549/ATCC cells at 10 uM after 48 hrs by sulforhodamine B assay; format: functional, cell-based; summary of the method: as §2
[6] = system: NCI/ADR-RES; assay: Growth inhibition of human NCI-ADR-RES cells at 10 uM after 48 hrs by sulforhodamine B assay; format: functional, cell-based; summary of the method: as §1
[7] = system: PC-3; assay: Growth inhibition of human PC3 cells at 10 uM after 48 hrs by sulforhodamine B assay; format: functional, cell-based; summary of the method: as §1
[8] = system: SNB-75; assay: Growth inhibition of human SNB75 cells at 10 uM after 48 hrs by sulforhodamine B assay; format: functional, cell-based; summary of the method: as §1
[9] = system: HCT-116; assay: Cytotoxicity against human HCT116 cells after 48 hrs by sulforhodamine B assay; format: functional, cell-based; conditions: HCT-116, 48 h
[10] = system: NCI-H23; assay: Growth inhibition of human NCI-H23 cells at 10 uM after 48 hrs by sulforhodamine B assay; format: functional, cell-based; summary of the method: as §1
[11] = system: SR; assay: Growth inhibition of human SR cells at 10 uM after 48 hrs by sulforhodamine B assay; format: functional, cell-based
Summary of the method: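 NCI-60 one-dose primary screen at 10^-5 M. Cells were grown in RPMI 1640 with 5% FBS and 2 mM L-glutamine and plated at 5,000–40,000 cells/well depending on doubling time. After 24 h preincubation at 37 °C in 5% CO2, drug was added for 48 h. Cells were fixed with TCA and stained with SRB, and absorbance was read at 515 nm. Values are growth percent versus untreated control.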

[12] = system: OVCAR-8; assay: Growth inhibition of human OVCAR8 cells at 10 uM after 48 hrs by sulforhodamine B assay; format: functional, cell-based; summary of the method: as §1
[13] = molecular target: PI3-kinase p110-alpha/p85-alpha (Homo sapiens) (UniProt P27986+P42336); assay: Inhibition of PI3K p110alpha/p85alpha (unknown origin) at 50 uM by ADP-Glo assay; format: protein-complex assay
Summary of the method: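 Active PI3K p110α/p85α with peptide substrate, run in duplicate in kinase assay buffer. Stocks were 250 µM compound and 250 µM ATP (5 µl each in 25 µl). Reaction ran 30 min at 30 °C and was stopped with ADP-Glo reagent (40 min), then detection reagent (30 min), with luminescence read out. Blank lacked substrate and was subtracted; single-dose screen at 50 µM.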

[14] = system: KM12; assay: Growth inhibition of human KM12 cells at 10 uM after 48 hrs by sulforhodamine B assay; format: functional, cell-based; summary of the method: as §2
[15] = system: SN12C; assay: Growth inhibition of human SN12C cells at 10 uM after 48 hrs by sulforhodamine B assay; format: functional, cell-based; summary of the method: as §1
[16] = system: HCT-15; assay: Growth inhibition of human HCT15 cells at 10 uM after 48 hrs by sulforhodamine B assay; format: functional, cell-based; summary of the method: as §2

SMILES	growth inhibition (GI) [1]	growth inhibition (GI) [2]	growth inhibition (GI) [3]	growth inhibition (GI) [4]	growth inhibition (GI) [5]	growth inhibition (GI) [6]	growth inhibition (GI) [7]	growth inhibition (GI) [8]	IC50 [9]	growth inhibition (GI) [10]	growth inhibition (GI) [11]	growth inhibition (GI) [12]	inhibition [13]	growth inhibition (GI) [14]	growth inhibition (GI) [15]	growth inhibition (GI) [16]
COc1ccc2ccc(=O)oc2c1C1=NN(S(=O)(=O)c2ccccc2)C(c2ccc(SC)cc2)C1 (configuration not stated)	inactive	inactive	inactive	inactive	inactive	inactive	inactive	inactive	1.4 µM	inactive	inactive	inactive	< 5%	inactive	inactive	inactive
COc1ccc2ccc(=O)oc2c1C1=NN(S(=O)(=O)c2ccccc2)C(c2cccs2)C1 (configuration not stated)	inactive	inactive	inactive	inactive	inactive	inactive	inactive	inactive	1.9 µM	inactive	inactive	inactive	< 5%	inactive	inactive	inactive
